Experimental data as given in ChEMBL document CHEMBL1144100, “Homo- and nor-plakotenin, new carboxylic acids from the Palauan sponge Plakortis lita” (1999).
Activity calls are given as the source filed them. The rule behind the calls is not given here.

Key:
[1] = Antiproliferative activity against rheumatoid synovial fibroblasts assessed as inhibition of PDGF-BB-induced DNA synthesis at 1 ug/mL treated 15 mins before PDGF-BB challenge by [3H]thymidine incorporation assay; type: functional
Summary of the method: (§1)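 Rheumatoid synovial fibroblasts plated at 1.2 × 10^4 cells/well in EMEM with 10% heat-inactivated FBS and penstrep, allowed to adhere 6 h at 37 °C, 5% CO2. Then serum-arrested 24 h in 0.2% FBS. Compounds added in DMSO (0.5% final) for 15 min at room temperature, then 1 nM PDGF-BB in 10% FBS medium for 24 h. Pulsed with 0.5 µCi/well [3H]-thymidine for 24 h, trypsin/EDTA-detached, harvested, scintillation counted versus controls.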

[2] = Antiproliferative activity against rheumatoid synovial fibroblasts assessed as inhibition of PDGF-BB-induced DNA synthesis at 0.1 ug/mL treated 15 mins before PDGF-BB challenge by [3H]thymidine incorporation assay; type: functional; summary of the method: as §1

Question: With `CCC1=C[C@@H](c2ccccc2)[C@@](/C=C(\C)C(=O)[O-])(CC)[C@H]2[C@H]1[C@H](C)C[C@H]2C.[Na+]` as the compound, how does the “inhibition (INH)” value [1] read?
Answer: 27.8%

Question: Which results are given for `CC1=C[C@@H](c2ccccc2)[C@](C)(/C=C(\C)C(=O)O)[C@H]2[C@H]1[C@H](C)C[C@H]2C`?
Answer: Activity [2]: inactive; inhibition at 1 µg/mL [1]: 0%

Question: For `CCC1=C[C@@H](c2ccccc2)[C@@](/C=C(\C)C(=O)O)(CC)[C@H]2[C@H]1[C@H](C)C[C@H]2C` [listing 1 of 2 here], which “inhibition (INH)” value [1] is on record?
Answer: 73.5%

Question: With `CC[C@@]1(/C=C(\C)C(=O)[O-])[C@H]2[C@H](C(C)=C[C@H]1c1ccccc1)[C@H](C)C[C@H]2C.[Na+]` [PLAKOTENIN SODIUM SALT] as the compound, how does the “inhibition (INH)” value [1] read?
Answer: 35.7%

Question: For `CC[C@@]1(/C=C(\C)C(=O)O)[C@H]2[C@H](C(C)=C[C@H]1c1ccccc1)[C@H](C)C[C@H]2C` [PLAKOTENIN], which “inhibition (INH)” value [1] is on record?
Answer: 76.8%

Question: For `CC[C@@]1(/C=C(\C)C(=O)O)[C@H]2[C@H](C(C)=C[C@H]1c1ccccc1)[C@H](C)C[C@H]2C`, which Activity [2] is on record?
Answer: inactive

Question: For `CCC1=C[C@@H](c2ccccc2)[C@@](/C=C(\C)C(=O)O)(CC)[C@H]2[C@H]1[C@H](C)C[C@H]2C` [listing 2 of 2 here], which Activity [2] is on record?
Answer: inactive
